# Test results from the array DNA melting data of Ke et al. (doi:10.1101/2024.01.08.574731).
# Key:
# [1] = melting temperature; fluorescence melt of hairpins on a sequencing array, two-state fit, raised by 9.35 °C to match UV melts; conditions: sodium 0.088 M
# Outline: (§1)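 Melting temperature and folding enthalpy were derived from bootstrapped two-state fits. The fitted temperatures were raised by 9.35 °C to agree with UV melts, and four replicates were combined by inverse variance. The underlying data were Cy3 fluorescence images of library hairpins, with annealed Cy3 and quencher oligos, on a sequenced MiSeq flow cell in 50 mM Na-HEPES pH 8.0, 25 mM NaCl, taken in 2.5 °C steps up to 60 °C, normalised to pre-quench Cy3 and to control constructs.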
# [2] = folding enthalpy; higher = less favourable; fluorescence melt of hairpins on a sequencing array, two-state fit; conditions: sodium 0.088 M
# Outline: as §1
sequence,measurement,setting,value
GTCTGCGAAAGCAAGAC ((((((....))).))),Tm,[1],60.5 °C
same,folding enthalpy,[2],-26.3 kcal/mol
GTCTGCGAAAGCATAGAC ((((((....)))..))),Tm,[1],45.9 °C
same,folding enthalpy,[2],-19.9 kcal/mol
GTCTGGCGAAAGCCGAC (((.(((....)))))),Tm,[1],55.8 °C
same,folding enthalpy,[2],-16 kcal/mol
GTCTGGGGAAACCCAGAC (((((((....))))))),Tm,[1],68.5 °C
same,folding enthalpy,[2],-37.6 kcal/mol
GTCTGGGGAAACCCGGAC (((.(((....))).))),Tm,[1],55.5 °C
same,folding enthalpy,[2],-39.6 kcal/mol
GTCTGGGGAAACTCAGGC (.(((.(....).))).),Tm,[1],35.8 °C
same,folding enthalpy,[2],-23.3 kcal/mol
GTCTGGGGAAACTCGGAC (((.(.(....).).))),Tm,[1],37.1 °C
same,folding enthalpy,[2],-28.8 kcal/mol
GTCTGTGCGAAAGCAGAC (((..(((....)))))),Tm,[1],46.4 °C
same,folding enthalpy,[2],-19.5 kcal/mol
GTCTGTGGAAACATAGAC ((((.((....)).)))),Tm,[1],44.5 °C
same,folding enthalpy,[2],-31.2 kcal/mol
GTCTGTGGAAACATGGAC (((..((....))..))),Tm,[1],37.3 °C
same,folding enthalpy,[2],-26.8 kcal/mol
GTCTGTGGAAACGCAGAC (((((.(....).))))),Tm,[1],53.8 °C
same,folding enthalpy,[2],-48 kcal/mol
GTCTGTGGAAACGTAGAC ((((..(....)..)))),Tm,[1],37.2 °C
same,folding enthalpy,[2],-23.6 kcal/mol
GTCTTAGGAAACTAAGAC (((((((....))))))),Tm,[1],53.7 °C
same,folding enthalpy,[2],-38.4 kcal/mol
GTCTTCCCGAAAGGGGAC (((..(((....)))))),Tm,[1],35.9 °C
same,folding enthalpy,[2],-12.5 kcal/mol
GTCTTCCGAAAGGAGAC (((.(((....)))))),Tm,[1],47.6 °C
same,folding enthalpy,[2],-23.4 kcal/mol
GTCTTCGAAAGAAATGAC ((((((....)))..))),Tm,[1],25.1 °C
same,folding enthalpy,[2],-9.91 kcal/mol
GTCTTCGAAAGAACGGAC ((((((....)))..))),Tm,[1],30.4 °C
same,folding enthalpy,[2],-14.6 kcal/mol
GTCTTCGAAAGAATAGAC ((((((....)))..))),Tm,[1],30.7 °C
same,folding enthalpy,[2],-19.5 kcal/mol
GTCTTCGAAAGAATGAC ((((((....))).))),Tm,[1],37.9 °C
same,folding enthalpy,[2],-25 kcal/mol
GTCTTCGGAAACAAAGAC (((((.(....).))))),Tm,[1],32.3 °C
same,folding enthalpy,[2],-29.7 kcal/mol
GTCTTCGGAAACGAAGAC (((((((....))))))),Tm,[1],64.8 °C
same,folding enthalpy,[2],-30.5 kcal/mol
GTCTTCGGAAACGGAGAC ((((.((....)).)))),Tm,[1],50.4 °C
same,folding enthalpy,[2],-39.1 kcal/mol
GTCTTGAAAAAGAC (((((....))))),Tm,[1],44.1 °C
same,folding enthalpy,[2],-21.7 kcal/mol
GTCTTGCCGAAAGGCGAC (((..(((....)))))),Tm,[1],38.3 °C
same,folding enthalpy,[2],-10.7 kcal/mol
GTCTTGCGAAAGCACGAC (((.(((....))).))),Tm,[1],52.1 °C
same,folding enthalpy,[2],-41.5 kcal/mol
GTCTTGCGAAAGCAGGAC (((.(((....))).))),Tm,[1],58 °C
same,folding enthalpy,[2],-27.4 kcal/mol
GTCTTGTCGAAAGACGAC (((..(((....)))))),Tm,[1],50.4 °C
same,folding enthalpy,[2],-18.1 kcal/mol
GTCTTTCGAAAGAAGAC (((.(((....)))))),Tm,[1],38.5 °C
same,folding enthalpy,[2],-25.1 kcal/mol
GTGAAAGGAAACTTCCAC (((.(((....))).))),Tm,[1],27.8 °C
same,folding enthalpy,[2],-16.3 kcal/mol
GTGAAAGGAAACTTTCGC (.(((((....))))).),Tm,[1],45.2 °C
same,folding enthalpy,[2],-27.3 kcal/mol
GTGAACACGAAAGTGCAC (((..(((....)))))),Tm,[1],41.2 °C
same,folding enthalpy,[2],-14.1 kcal/mol
GTGAACGAAAGTTAACAC ((((((....)))..))),Tm,[1],35.5 °C
same,folding enthalpy,[2],-19.5 kcal/mol
GTGAACGAAAGTTGCAC ((((((....))).))),Tm,[1],37.3 °C
same,folding enthalpy,[2],-19.8 kcal/mol
GTGAACGAAAGTTGTCAC ((((((....)))..))),Tm,[1],27.9 °C
same,folding enthalpy,[2],-21.8 kcal/mol
GTGAACGAAAGTTTGCAC ((((((....)))..))),Tm,[1],32 °C
same,folding enthalpy,[2],-15.4 kcal/mol
GTGAACGGAAACGTTCAC (((((((....))))))),Tm,[1],67.8 °C
same,folding enthalpy,[2],-30 kcal/mol
GTGAAGCCGAAAGGCCAC (((..(((....)))))),Tm,[1],47.8 °C
same,folding enthalpy,[2],-15.6 kcal/mol
GTGAATCCGAAAGGACAC (((..(((....)))))),Tm,[1],32.8 °C
same,folding enthalpy,[2],-20.1 kcal/mol
GTGAATCGAAAGATCAC (((.(((....)))))),Tm,[1],45.3 °C
same,folding enthalpy,[2],-26.3 kcal/mol
GTGAATGGAAACATTTAC ((.((((....)))).)),Tm,[1],36.5 °C
same,folding enthalpy,[2],-32.9 kcal/mol
GTGACAGGAAACTGCCAC (((.(((....))).))),Tm,[1],46.8 °C
same,folding enthalpy,[2],-33 kcal/mol
GTGACCCGAAAGGGCAC (((.(((....)))))),Tm,[1],62.4 °C
same,folding enthalpy,[2],-22.9 kcal/mol
GTGACCGAAAGGTAGCAC ((((((....)))..))),Tm,[1],36.1 °C
same,folding enthalpy,[2],-16.9 kcal/mol
GTGACCGAAAGGTCTCAC ((((((....)))..))),Tm,[1],41.2 °C
same,folding enthalpy,[2],-10.6 kcal/mol
GTGACCGAAAGGTGGCAC ((((((....)))..))),Tm,[1],40.7 °C
same,folding enthalpy,[2],-16.3 kcal/mol
GTGACCGAAAGGTGTCAC ((((((....)))..))),Tm,[1],45.8 °C
same,folding enthalpy,[2],-25.4 kcal/mol
GTGACCGAAAGGTTTCAC ((((((....)))..))),Tm,[1],34.8 °C
same,folding enthalpy,[2],-13.1 kcal/mol
GTGACCGCGAAAGCGCAC (((..(((....)))))),Tm,[1],40.3 °C
same,folding enthalpy,[2],-8.65 kcal/mol
GTGACCGGAAACAGTCAC (((((.(....).))))),Tm,[1],45.2 °C
same,folding enthalpy,[2],-32.1 kcal/mol
GTGACCGGAAACGGTTGC (..((((....))))..),Tm,[1],47.6 °C
same,folding enthalpy,[2],-17.9 kcal/mol
GTGACGACGAAAGTCCAC (((..(((....)))))),Tm,[1],38.2 °C
same,folding enthalpy,[2],-13 kcal/mol
GTGACGCGAAAGCGACAC (((.(((....))).))),Tm,[1],69.3 °C
same,folding enthalpy,[2],-33.9 kcal/mol
GTGACGGCGAAAGCCCAC (((..(((....)))))),Tm,[1],44.3 °C
same,folding enthalpy,[2],-12.1 kcal/mol
GTGACGGGAAACCACCAC (((..((....))..))),Tm,[1],27.4 °C
same,folding enthalpy,[2],-15.7 kcal/mol
GTGACGGGAAACCATCAC ((((.((....)).)))),Tm,[1],42.1 °C
same,folding enthalpy,[2],-32.6 kcal/mol
GTGACGGGAAACTGTCAC (((((.(....).))))),Tm,[1],54.8 °C
same,folding enthalpy,[2],-37.8 kcal/mol
GTGACGTCGAAAGACCAC (((..(((....)))))),Tm,[1],40.3 °C
same,folding enthalpy,[2],-13.6 kcal/mol
GTGACTGGAAACAGCCAC (((.(((....))).))),Tm,[1],47.9 °C
same,folding enthalpy,[2],-41.7 kcal/mol
GTGACTGGAAACAGTTAC ((.((((....)))).)),Tm,[1],45.5 °C
same,folding enthalpy,[2],-29.2 kcal/mol
GTGACTGGAAACAGTTGC (..((((....))))..),Tm,[1],39.3 °C
same,folding enthalpy,[2],-22.9 kcal/mol
GTGAGAACGAAAGTTCAC (((..(((....)))))),Tm,[1],43.9 °C
same,folding enthalpy,[2],-18 kcal/mol
GTGAGACGAAAGTCACAC (((.(((....))).))),Tm,[1],55.4 °C
same,folding enthalpy,[2],-31.3 kcal/mol
GTGAGAGCGAAAGCTCAC (((..(((....)))))),Tm,[1],48.6 °C
same,folding enthalpy,[2],-14.5 kcal/mol
GTGAGCACGAAAGTGCAC (((..(((....)))))),Tm,[1],60.1 °C
same,folding enthalpy,[2],-8.71 kcal/mol
GTGAGCGAAAGCTACAC ((((((....))).))),Tm,[1],49.1 °C
same,folding enthalpy,[2],-16.1 kcal/mol
GTGAGGAAACTCAC (((((....))))),Tm,[1],51.9 °C
same,folding enthalpy,[2],-24.5 kcal/mol
GTGAGGCGAAAGCCCCAC (((.(((....))).))),Tm,[1],53.8 °C
same,folding enthalpy,[2],-22.8 kcal/mol
GTGAGTGAAAACTCAC ((((((....)))))),Tm,[1],59.1 °C
same,folding enthalpy,[2],-37.7 kcal/mol
GTGAGTGGAAACATTCGC (.((.((....)).)).),Tm,[1],33.4 °C
same,folding enthalpy,[2],-16.4 kcal/mol
GTGATACGAAAGTACCAC (((.(((....))).))),Tm,[1],45.6 °C
same,folding enthalpy,[2],-32.7 kcal/mol
GTGATAGGAAACTATCGC (.(((((....))))).),Tm,[1],46.3 °C
same,folding enthalpy,[2],-38.2 kcal/mol
GTGATCGAAAGATACAC ((((((....))).))),Tm,[1],35.8 °C
same,folding enthalpy,[2],-22.1 kcal/mol
GTGATCGAAAGATCAC ((((((....)))))),Tm,[1],67.4 °C
same,folding enthalpy,[2],-37.1 kcal/mol
GTGATCGAAAGATCTCAC ((((((....)))..))),Tm,[1],39.1 °C
same,folding enthalpy,[2],-11.4 kcal/mol
GTGATCGAAAGATTACAC ((((((....)))..))),Tm,[1],38.5 °C
same,folding enthalpy,[2],-20 kcal/mol
GTGATCGGAAACGATTGC (..((((....))))..),Tm,[1],40.5 °C
same,folding enthalpy,[2],-22.1 kcal/mol
GTGATGGGAAACCATCGC (.(((((....))))).),Tm,[1],55.1 °C
same,folding enthalpy,[2],-23.7 kcal/mol
GTGATGGGAAACCGTCAC ((((.((....)).)))),Tm,[1],52.9 °C
same,folding enthalpy,[2],-50.2 kcal/mol
GTGATTCGAAAGAAACAC (((.(((....))).))),Tm,[1],46.5 °C
same,folding enthalpy,[2],-30 kcal/mol
GTGATTGGAAACAATTAC ((.((((....)))).)),Tm,[1],37.5 °C
same,folding enthalpy,[2],-32.3 kcal/mol
GTGCACCGAAAGGTCAC (((.(((....)))))),Tm,[1],52.5 °C
same,folding enthalpy,[2],-26.3 kcal/mol
GTGCACGAAAGTGACCAC ((((((....)))..))),Tm,[1],41.3 °C
same,folding enthalpy,[2],-12.7 kcal/mol
GTGCACGAAAGTGGACAC ((((((....)))..))),Tm,[1],52.6 °C
same,folding enthalpy,[2],-15.2 kcal/mol
GTGCACGAAAGTGGCAC ((((((....))).))),Tm,[1],59.4 °C
same,folding enthalpy,[2],-25.1 kcal/mol
GTGCACGAAAGTGTCCAC ((((((....)))..))),Tm,[1],34.8 °C
same,folding enthalpy,[2],-10.8 kcal/mol
GTGCACGCGAAAGCGCAC (((..(((....)))))),Tm,[1],56.3 °C
same,folding enthalpy,[2],-15.4 kcal/mol
GTGCACGGAAACGCACAC (((..((....))..))),Tm,[1],38.5 °C
same,folding enthalpy,[2],-19.9 kcal/mol
GTGCAGCGAAAGCTTCAC (((.(((....))).))),Tm,[1],51.6 °C
same,folding enthalpy,[2],-27.6 kcal/mol
GTGCATGGAAACATACAC (((.(((....))).))),Tm,[1],39.3 °C
same,folding enthalpy,[2],-35 kcal/mol
GTGCCATCGAAAGATCAC (((..(((....)))))),Tm,[1],38.4 °C
same,folding enthalpy,[2],-5.32 kcal/mol
GTGCCCACGAAAGTGCAC (((..(((....)))))),Tm,[1],44.9 °C
same,folding enthalpy,[2],-15.5 kcal/mol
